Data from ChEMBL document CHEMBL1128433, “Novel 1,2-dithiins: synthesis, molecular modeling studies, and antifungal activity” (1995).
≈ marks a conversion by molar mass, not a printed value.

Key:
Assay type in all cases: functional
Aspergillus fumigatus [1] = assay: Antifungal activity against aspergillus fumigatus
Method in brief: (§1)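 A. fumigatus grown on SAB agar 3–4 d at 35 °C; conidia used as inoculum at final 1 × 10^3 cfu/mL. Broth microdilution in SAB broth, 2-fold serial dilutions of compound dissolved in ethanol or DMSO. Incubated 48 h at 35 °C. MIC read by eye as the lowest concentration with no visible growth. Amphotericin B reference.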

Candida albicans [2] = assay: Antifungal activity against candida albicans
Method in brief: (§2)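 Candida grown 24 h at 35 °C on YM agar, then 6 h at 35 °C with rotation in GYB broth (2% glucose, 1% yeast extract). Final inoculum 2 × 10^3 cfu/mL. 96-well SAB broth microdilution, 2-fold series from ethanol or DMSO solutions. 24 h at 35 °C; MIC = lowest concentration without visible growth. Amphotericin B reference.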

Cryptococcus neoformans [3] = assay: Antifungal activity against cryptococcus neoformans
Method in brief: (§3)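 C. neoformans grown on YM agar 48 h at 35 °C, then 6 h in GYB broth at 35 °C with rotation. Final inoculum 2 × 10^4 cfu/mL. SAB broth microdilution with 2-fold serial dilutions (compound in ethanol or DMSO). Incubated 48 h at 35 °C; MIC read visually as the lowest concentration with no growth. Amphotericin B reference.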

Aspergillus fumigatus [4] = assay: Antifungal activity against aspergillus fumigatus WM-1; method in brief: as §1
Candida albicans [5] = assay: Antifungal activity against candida albicans A-26; method in brief: as §2
Candida albicans [6] = assay: Antifungal activity against candida albicans B-311; method in brief: as §2
Pichia kudriavzevii = assay: Antifungal activity against candida krusei GK7831; method in brief: as §2
Candida parapsilosis = assay: Antifungal activity against candida parapsilosis CP18; conditions: Lodderomyces parapsilosis; method in brief: as §2
Cryptococcus neoformans [7] = assay: Antifungal activity against cryptococcus neoformans MI-106; method in brief: as §3
Candida tropicalis = assay: Antifungal activity against candida tropicalis 1525; method in brief: as §2
Trichophyton rubrum = assay: Antifungal activity against Trichophyton rubrum ATCC 18762
Method in brief: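 T. rubrum grown on SAB agar 5–7 d at 25 °C; conidia as inoculum, final 1 × 10^4 cfu/mL. Compounds in ethanol or DMSO, 2-fold serial dilutions in SAB broth in 96-well plates. Incubated 7 d at 25 °C. MIC taken as the lowest concentration with no visible growth versus the growth-control wells. Amphotericin B was the reference.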

SMILES	MIC (Aspergillus fumigatus [1]) [mg/L]	MIC (Candida albicans [2]) [mg/L]	MIC (Cryptococcus neoformans [3]) [mg/L]	further results
CC(=O)OCC1=CC=C(COC(C)=O)SS1	0.63 (≈ 2.42 µM)	1.25 (≈ 4.8 µM)	0.63 (≈ 2.42 µM)	
O=[N+]([O-])c1ccc(OCC2=CC=C(CO)SS2)nc1	0.4 (≈ 1.34 µM)	0.2 (≈ 0.67 µM)	0.1 (≈ 0.335 µM)	
OCC1=CC=C(COc2cccc(O)c2)SS1	> 100	50 (≈ 186 µM)	100 (≈ 373 µM)	
OCC1=CC=C(COc2ccccn2)SS1	3.1 (≈ 12.2 µM)	3.1 (≈ 12.2 µM)	3.1 (≈ 12.2 µM)	
O=CC1=CC=C(C=O)SS1	6.3 (≈ 36.6 µM)	1.6 (≈ 9.29 µM)	1.6 (≈ 9.29 µM)	
CCOC(=O)/C=C/C1=CC=C(CO)SS1	25 (≈ 102 µM)	12.5 (≈ 51.2 µM)	6.3 (≈ 25.8 µM)	
O=C(OCC1=CC=C(COC(=O)c2cccnc2)SS1)c1cccnc1	2 (≈ 5.18 µM)	2 (≈ 5.18 µM)		
OCC1=CC=C(/C=N/O)SS1	1.6 (≈ 8.45 µM)	1.6 (≈ 8.45 µM)	1.6 (≈ 8.45 µM)	MIC (Aspergillus fumigatus [4]): 1.6 mg/L (≈ 8.45 µM); MIC (Candida albicans [5]): 1.6 mg/L (≈ 8.45 µM); MIC (Candida albicans [6]): 1.6 mg/L (≈ 8.45 µM); MIC (Pichia kudriavzevii): 6.3 mg/L (≈ 33.3 µM); MIC (Candida parapsilosis): 3.1 mg/L (≈ 16.4 µM); MIC (Cryptococcus neoformans [7]): 1.6 mg/L (≈ 8.45 µM); MIC (Candida tropicalis): 6.3 mg/L (≈ 33.3 µM); MIC (Trichophyton rubrum): 0.8 mg/L (≈ 4.23 µM)
OCC1=CC=C(COc2ccccc2C(F)(F)F)SS1	50 (≈ 156 µM)	25 (≈ 78 µM)	6.3 (≈ 19.7 µM)	
OCC1=CC=C(CSc2nnnn2-c2ccc(O)cc2)SS1	12.5 (≈ 35.5 µM)	25 (≈ 70.9 µM)	6.3 (≈ 17.9 µM)	
O=C(OCC1=CC=C(COC(=O)c2ccccc2)SS1)c1ccccc1	> 100	> 100	> 100	
CC1(C)OCC(COCC2=CC=C(CO)SS2)O1 (stereo unspecified)	> 100	> 100	> 100	
CO/N=C/C1=CC=C(CO)SS1	6.3 (≈ 31 µM)	6.3 (≈ 31 µM)	6.3 (≈ 31 µM)	
CC(=O)OCC1=CC=C(CO)SS1	0.4 (≈ 1.83 µM)	3.1 (≈ 14.2 µM)	0.2 (≈ 0.916 µM)	MIC (Pichia kudriavzevii): 1.25 mg/L (≈ 5.73 µM); MIC (Candida parapsilosis): 1.25 mg/L (≈ 5.73 µM); MIC (Candida tropicalis): 1.25 mg/L (≈ 5.73 µM); MIC (Trichophyton rubrum): 0.31 mg/L (≈ 1.42 µM)
COC(=O)c1ccccc1OCC1=CC=C(CO)SS1	12.5 (≈ 40.3 µM)	6.3 (≈ 20.3 µM)	6.3 (≈ 20.3 µM)	
CC(C)C(=O)OCC1=CC=C(COC(=O)C(C)C)SS1	6.3 (≈ 19.9 µM)	> 100	12.5 (≈ 39.5 µM)	
[N-]=[N+]=NCC1=CC=C(CO)SS1	0.25 (≈ 1.24 µM)	0.25 (≈ 1.24 µM)	0.25 (≈ 1.24 µM)	
O=C(OCC1=CC=C(CO)SS1)c1ccccc1O	0.2 (≈ 0.675 µM)	0.2 (≈ 0.675 µM)	0.2 (≈ 0.675 µM)	
O=C(OCC1=CC=C(COC(=O)c2ccncc2)SS1)c1ccncc1	2 (≈ 5.18 µM)	2 (≈ 5.18 µM)		

SMILES	MIC (Aspergillus fumigatus [1]) [mg/L]	MIC (Candida albicans [2]) [mg/L]	MIC (Cryptococcus neoformans [3]) [mg/L]	further results
[N-]=[N+]=NCC1=CC=C(CCl)SS1	50 (≈ 228 µM)	25 (≈ 114 µM)	6.3 (≈ 28.7 µM)	
O=C(Nc1ccccc1O)OCC1=CC=C(CO)SS1	50 (≈ 161 µM)	100 (≈ 321 µM)	50 (≈ 161 µM)	
OCC1=CC=C(CO)SS1	2 (≈ 11.3 µM)	16 (≈ 90.8 µM)	31 (≈ 176 µM)	
O=C(NCC1=CC=C(CO)SS1)Nc1ccccc1O	> 100	> 100	> 100	
OCC1=CC=C(COCC(O)CO)SS1 (stereo unspecified)	> 100	> 100	> 100	
COC(=O)/C=C/C1=CC=C(CO)SS1	6.3 (≈ 27.4 µM)	6.3 (≈ 27.4 µM)	6.3 (≈ 27.4 µM)	
CC1(C)OCC(COCC2=CC=C(COCC3COC(C)(C)O3)SS2)O1 (stereo unspecified)	> 100	> 100	> 100	
OCC1=CC=C(COc2ccc(O)nn2)SS1	> 100	> 100	> 100	
O=c1ccc(=O)n(CC2=CC=C(CO)SS2)[nH]1	> 100	> 100	> 100	
O=C(OCC1=CC=C(COC(=O)C2CC2)SS1)C1CC1	1.6 (≈ 5.12 µM)	6.3 (≈ 20.2 µM)	3.1 (≈ 9.92 µM)	
COC(=O)c1cccc(OCC2=CC=C(CO)SS2)c1	25 (≈ 80.5 µM)	3.1 (≈ 9.99 µM)	6.3 (≈ 20.3 µM)	
O=C(OCC1=CC=C(CO)SS1)C1CCCC1	3.1 (≈ 11.4 µM)	6.3 (≈ 23.1 µM)		
O=c1ccc([N+](=O)[O-])cn1CC1=CC=C(CO)SS1	> 100	> 100	100 (≈ 335 µM)	
CC(=O)NCC1=CC=C(CO)SS1	> 100	> 100	100 (≈ 460 µM)	
OCC1=CC=C(COc2cc(C(F)(F)F)ccc2Cl)SS1	6.3 (≈ 17.8 µM)	1.6 (≈ 4.51 µM)	1.6 (≈ 4.51 µM)	
O=c1ccccn1CC1=CC=C(CO)SS1	> 100	> 100	12.5 (≈ 49.3 µM)	
CC1(C)OCC(COCC2=CC=C(COCC(O)CO)SS2)O1 (stereo unspecified)	> 100	> 100	> 100	
OCC1=CC=C(COc2ccccc2)SS1	25 (≈ 99.1 µM)	25 (≈ 99.1 µM)	12.5 (≈ 49.5 µM)	
OCC1=CC=C(COc2ccccc2F)SS1	3.1 (≈ 11.5 µM)	3.1 (≈ 11.5 µM)	1.6 (≈ 5.92 µM)	

SMILES	MIC (Aspergillus fumigatus [1]) [mg/L]	MIC (Candida albicans [2]) [mg/L]	MIC (Cryptococcus neoformans [3]) [mg/L]	further results
O=C(OCC1=CC=C(COC(=O)C2CCCC2)SS1)C1CCCC1	> 250	> 250		
CO/N=C/C1=CC=C(/C=N/OC)SS1	6.3 (≈ 27.4 µM)	0.8 (≈ 3.47 µM)	1.6 (≈ 6.95 µM)	
CN(C)c1cccc(OCC2=CC=C(CO)SS2)c1	100 (≈ 338 µM)	> 50	50 (≈ 169 µM)	
O=C(OCC1=CC=C(CO)SS1)c1ccncc1	1.6 (≈ 5.69 µM)	3.1 (≈ 11 µM)		
O=C(NCC1=CC=C(CO)SS1)c1ccccc1O	> 100	> 100	100 (≈ 339 µM)	
OCC1=CC=C(COc2cccnc2)SS1	3.1 (≈ 12.2 µM)	3.1 (≈ 12.2 µM)	1.6 (≈ 6.32 µM)	
N#CC1=CC=C(CO)SS1	1.6 (≈ 9.34 µM)	0.8 (≈ 4.67 µM)	0.8 (≈ 4.67 µM)	
CCC(=O)OCC1=CC=C(COC(=O)CC)SS1	3.1 (≈ 10.7 µM)	12.5 (≈ 43.3 µM)	6.3 (≈ 21.8 µM)	
O=C(OCC1=CC=C(COC(=O)c2ccccc2O)SS1)c1ccccc1O	> 250	> 250		
C#Cc1cccc(OCC2=CC=C(CO)SS2)c1	6.3 (≈ 22.8 µM)	1.6 (≈ 5.79 µM)	1.6 (≈ 5.79 µM)	
OCC1=CC=C(COc2ccccc2O)SS1	12.5 (≈ 46.6 µM)	6.3 (≈ 23.5 µM)	25 (≈ 93.2 µM)	
Cc1ccc(S(=O)(=O)NC(=O)OCC2=CC=C(CO)SS2)cc1	100 (≈ 268 µM)	100 (≈ 268 µM)	50 (≈ 134 µM)	
OCC1=CC=C(COc2ccc(-n3ccnc3)cc2)SS1	100 (≈ 314 µM)	12.5 (≈ 39.3 µM)	100 (≈ 314 µM)	
O=C(OCC1=CC=C(CO)SS1)c1ccccc1	3.1 (≈ 11.1 µM)	6.3 (≈ 22.5 µM)	3.1 (≈ 11.1 µM)	
O=C(OCC1=CC=C(CO)SS1)C1CC1	0.4 (≈ 1.64 µM)	3.1 (≈ 12.7 µM)	1.6 (≈ 6.55 µM)	MIC (Pichia kudriavzevii): 1.25 mg/L (≈ 5.12 µM); MIC (Candida parapsilosis): 2.5 mg/L (≈ 10.2 µM); MIC (Candida tropicalis): 1.25 mg/L (≈ 5.12 µM); MIC (Trichophyton rubrum): 0.31 mg/L (≈ 1.27 µM)
O/N=C/C1=CC=C(/C=N/O)SS1	0.4 (≈ 1.98 µM)	0.1 (≈ 0.494 µM)	0.8 (≈ 3.96 µM)	MIC (Aspergillus fumigatus [4]): 0.2 mg/L (≈ 0.989 µM); MIC (Candida albicans [5]): 0.2 mg/L (≈ 0.989 µM); MIC (Candida albicans [6]): 0.1 mg/L (≈ 0.494 µM); MIC (Pichia kudriavzevii): 6.3 mg/L (≈ 31.1 µM); MIC (Candida parapsilosis): 0.2 mg/L (≈ 0.989 µM); MIC (Cryptococcus neoformans [7]): 1.6 mg/L (≈ 7.91 µM); MIC (Candida tropicalis): 1.6 mg/L (≈ 7.91 µM); MIC (Trichophyton rubrum): 0.05 mg/L (≈ 0.247 µM)
COC(=O)c1ccc(OCC2=CC=C(CO)SS2)cc1	12.5 (≈ 40.3 µM)	3.1 (≈ 9.99 µM)	3.1 (≈ 9.99 µM)	
N#C/C=C/C1=CC=C(CO)SS1	6.3 (≈ 31.9 µM)	12.5 (≈ 63.4 µM)	3.1 (≈ 15.7 µM)	
